From ChEMBL document CHEMBL1124988, “Synthesis and antimicrobial and cytotoxic activities of pyrrole-containing analogues of trichostatin A” (J Med Chem, 1990) come the findings set out here.

In brackets after ≈: the same amount, converted by molar mass.

In data set [1] the test system is unidentified adenovirus. The experiment in a line: Effective dose required for antiviral activity against adeno virus. The settings on record: read-out: ED50 (the source's name). The data set is classed as functional. The method in brief:
(§1)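 Plaque-reduction assay in Vero cells. Dose-response lines were drawn by linear regression, and ED50 is the concentration giving 50% fewer plaques than untreated, virus-infected controls.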

Data set [2] concerns African swine fever virus. As to the kind of experiment: Effective dose required for antiviral activity against ASFV virus. Format: functional. As to conditions: read-out: ED50 (the source's name).
Data set [3] has as its system Human alphaherpesvirus 1. As to the kind of experiment: Effective dose required for antiviral activity against HSV-1 virus. The settings on record: read-out: ED50 (the source's name). The data set is classed as functional. The method in brief: as §1
For data set [4], the system named is Vesicular stomatitis virus. As to the kind of experiment: Effective dose required for antiviral activity against VSV virus. Format: functional. As to conditions: read-out: ED50 (the source's name).
The test system of data set [5] is Vero. As to the kind of experiment: Maximum nontoxic dose that allow exponential cell growth for three cell cycles. The data set is classed as functional, Chlorocebus sabaeus. The method in brief:
(§2)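 Exponentially growing Vero cells were exposed to a range of compound concentrations for three cell cycles (3 days) at 37 °C in 5% CO2. Viable cells were counted by hemocytometer in duplicate samples. MNTD is the highest concentration still allowing exponential growth. TD50 is the concentration halving cell number versus untreated controls.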

The nature of data set [6]: Toxic dose that reduced by 50% the number of cells with respect to untreated controls. Format: toxicity, cell-based. As to conditions: chlorocebus sabaeus, Vero cells; read-out: TD50 (the source's name). The procedure, abridged: as §2
The test system of data set [7] is Vaccinia virus. As to the kind of experiment: Effective dose required for antiviral activity against Vaccinia virus. Format: functional. As to conditions: Orthopoxvirus vaccinia; read-out: ED50 (the source's name).

For the compound `Cn1cc(C(=O)c2ccc(N)cc2)cc1/C=C/C(=O)O`, the EC50 in data set [1] is 1000 µg/mL (≈ 3700 µM); in data set [2], 250 µg/mL (≈ 925 µM); in data set [3] it was > 1000 µg/mL; in data set [4], > 1000 µg/mL; in data set [7], 1000 µg/mL (≈ 3700 µM). Also, in data set [5], the MNTD was >1000 µg/mL. For the same compound, the CC50 in data set [6] is > 1000 µg/mL.

In the case of `CN(C)c1ccc(C(=O)c2cc(/C=C/C(=O)O)n(C)c2)cc1`, the EC50 was 125 µg/mL (≈ 419 µM) in data set [1]; > 250 µg/mL in data set [2]; > 250 µg/mL in data set [3]; > 500 µg/mL in data set [4]; > 250 µg/mL in data set [7]. This compound also displayed an MNTD in data set [5] of 125 µg/mL. Also, the CC50 in data set [6] is > 250 µg/mL.

In the case of `Cn1cc(C(=O)c2ccccc2)cc1/C=C/C(=O)NO`, the EC50 in data set [1], in data set [2], in data set [3], in data set [4] and in data set [7] was > 30 µg/mL each time. The compound also gave an MNTD in data set [5] of 15 µg/mL. Further, in data set [6], the CC50 is 30 µg/mL (≈ 111 µM).

On to `Cn1cc(C(=O)c2ccc(F)cc2)cc1/C=C/C(=O)NO`, for which the EC50 in data set [1] is > 50 µg/mL; in data set [2] it was 12 µg/mL (≈ 41.6 µM); in data set [3], 10 µg/mL (≈ 34.7 µM); in data set [4], > 50 µg/mL; in data set [7], 15 µg/mL (≈ 52 µM). Moreover, the MNTD in data set [5] is 8 µg/mL. For the same compound, in data set [6], the CC50 is 15 µg/mL (≈ 52 µM).

On to `CCOC(=O)/C=C/c1cc(C(=O)c2ccccc2)cn1C`, for which the EC50 in data set [1], in data set [2], in data set [3], in data set [4] and in data set [7] was 30 µg/mL (≈ 106 µM) in each case. The same compound returned an MNTD in data set [5] of 2 µg/mL. The CC50 in data set [6] turned out to be 4 µg/mL (≈ 14.1 µM).

For the compound `Cn1cc(C(=O)c2ccccc2)cc1/C=C/C(=O)O`, the EC50 is 250 µg/mL (≈ 979 µM) in data set [1]; 250 µg/mL (≈ 979 µM) in data set [2]; > 500 µg/mL in data set [3]; 500 µg/mL (≈ 1960 µM) in data set [4]; > 500 µg/mL in data set [7]. This compound displayed an MNTD in data set [5] of 250 µg/mL. In addition, the CC50 in data set [6] is > 250 µg/mL.

For the compound `CCOC(=O)/C=C/c1cc(C(=O)c2ccc(Cl)cc2)cn1C`, the EC50 in data set [1] was 30 µg/mL (≈ 94.4 µM); in data set [2], > 500 µg/mL; in data set [3], 350 µg/mL (≈ 1100 µM); in data set [4], > 1000 µg/mL; in data set [7] it was 500 µg/mL (≈ 1570 µM). This compound also returned an MNTD in data set [5] of 250 µg/mL. For the same compound, the CC50 in data set [6] was determined as 500 µg/mL (≈ 1570 µM).

Regarding `Cn1cc(C(=O)c2ccc([N+](=O)[O-])cc2)cc1/C=C/C(=O)O`, the EC50 is 50 µg/mL (≈ 167 µM) in data set [1]; 50 µg/mL (≈ 167 µM) in data set [2]; 50 µg/mL (≈ 167 µM) in data set [3]; > 100 µg/mL in data set [4]; 15 µg/mL (≈ 50 µM) in data set [7]. For the same compound, in data set [5], the MNTD was found to be 15 µg/mL. The CC50 in data set [6] was found to be 60 µg/mL (≈ 200 µM).

`Cn1cc(C(=O)c2ccc(Cl)cc2)cc1/C=C/C(=O)NO`: the EC50 in data set [1] was 15 µg/mL (≈ 49.2 µM); in data set [2], 20 µg/mL (≈ 65.6 µM); in data set [3], 30 µg/mL (≈ 98.4 µM); in data set [4] it was > 30 µg/mL; in data set [7], 30 µg/mL (≈ 98.4 µM). For the same compound, the MNTD in data set [5] is 15 µg/mL. The CC50 in data set [6] came to 30 µg/mL (≈ 98.4 µM).

Consider `CCOC(=O)/C=C/c1cc(C(=O)c2ccc([N+](=O)[O-])cc2)cn1C`, for which the EC50 amounted to 60 µg/mL (≈ 183 µM) in data set [2], 125 µg/mL (≈ 381 µM) in data set [3] and 60 µg/mL (≈ 183 µM) in data set [7]. In data set [5], the MNTD came to 2 µg/mL. In addition, the CC50 in data set [6] was 8 µg/mL (≈ 24.4 µM).

Consider `Cn1cc(C(=O)c2ccc(F)cc2)cc1/C=C/C(=O)O`, for which the EC50 in data set [1] is 50 µg/mL (≈ 183 µM); in data set [2] it was 30 µg/mL (≈ 110 µM); in data set [3] it was 60 µg/mL (≈ 220 µM); in data set [4], > 50 µg/mL; in data set [7], 100 µg/mL (≈ 366 µM). Further, in data set [5], the MNTD was 15 µg/mL. In data set [6], the CC50 was found to be 60 µg/mL (≈ 220 µM).

On to `Nc1nc2c(ncn2COCCO)c(=O)[nH]1` [ACYCLOVIR], for which the EC50 in data set [2] was 40 µg/mL (≈ 178 µM); in data set [3], 0.02 µg/mL (≈ 0.0888 µM); in data set [4], > 40 µg/mL; in data set [7], > 110 µg/mL. Also, the MNTD in data set [5] is 40 µg/mL. Besides, the CC50 in data set [6] came out at 240 µg/mL (≈ 1070 µM).

On to `Cn1cc(C(=O)c2ccc(Cl)cc2)cc1/C=C/C(=O)O`, for which the EC50 in data set [1] is > 500 µg/mL; in data set [2], > 250 µg/mL; in data set [3] it was 500 µg/mL (≈ 1730 µM); in data set [4] it was 250 µg/mL (≈ 863 µM); in data set [7] it was 100 µg/mL (≈ 345 µM). Moreover, the MNTD in data set [5] stood at 30 µg/mL. In data set [6], the CC50 turned out to be 125 µg/mL (≈ 431 µM).

On to `Cc1ccc(C(=O)c2ccn(/C=C/C(=O)O)c2)cc1`, for which the EC50 in data set [1] was 60 µg/mL (≈ 235 µM); in data set [2], 8 µg/mL (≈ 31.3 µM); in data set [3], 100 µg/mL (≈ 392 µM); in data set [4], > 125 µg/mL; in data set [7], 100 µg/mL (≈ 392 µM). This compound also had an MNTD in data set [5] of 30 µg/mL. In data set [6], the CC50 came to 125 µg/mL (≈ 490 µM).

For `CCOC(=O)/C=C/c1cc(C(=O)c2ccc(-n3ccnc3)cc2)cn1C`, the EC50 in data set [1] was 15 µg/mL (≈ 42.9 µM); in data set [2], 30 µg/mL (≈ 85.9 µM); in data set [3], 500 µg/mL (≈ 1430 µM); in data set [4], 500 µg/mL (≈ 1430 µM); in data set [7] it was > 500 µg/mL. In addition, the MNTD in data set [5] is 15 µg/mL. Further, the CC50 in data set [6] is 30 µg/mL (≈ 85.9 µM).

With `Nc1ncnc2c1ncn2[C@@H]1O[C@H](CO)[C@@H](O)[C@@H]1O` [VIDARABINE], the EC50 in data set [2] was 40 µg/mL (≈ 150 µM); in data set [3], 10 µg/mL (≈ 37.4 µM); in data set [4], > 10 µg/mL; in data set [7], 16 µg/mL (≈ 59.9 µM). This compound also had an MNTD in data set [5] of 6 µg/mL. In addition, the CC50 in data set [6] came out at 10 µg/mL (≈ 37.4 µM).

In the case of `CCOC(=O)/C=C/c1cc(C(=O)c2ccc(F)cc2)cn1C`, the EC50 was 50 µg/mL (≈ 166 µM) in data set [1]; 10 µg/mL (≈ 33.2 µM) in data set [2]; 10 µg/mL (≈ 33.2 µM) in data set [3]; 50 µg/mL (≈ 166 µM) in data set [4]; 10 µg/mL (≈ 33.2 µM) in data set [7]. This compound also came in with an MNTD in data set [5] of 4 µg/mL. Further, the CC50 in data set [6] was 15 µg/mL (≈ 49.8 µM).

For the compound `CCOC(=O)/C=C/c1cc(C(=O)c2ccc(N(C)C)cc2)cn1C`, the EC50 in data set [1] was determined as 15 µg/mL (≈ 46 µM); in data set [2], 8 µg/mL (≈ 24.5 µM); in data set [3], 15 µg/mL (≈ 46 µM); in data set [4], 8 µg/mL (≈ 24.5 µM); in data set [7], 15 µg/mL (≈ 46 µM). In addition, the MNTD in data set [5] is 2 µg/mL. Besides, the CC50 in data set [6] is 4 µg/mL (≈ 12.3 µM).

On to `CCOC(=O)/C=C/c1cc(C(=O)c2ccc(OC)cc2)cn1C`, for which the EC50 in data set [1] was found to be 4 µg/mL (≈ 12.8 µM); in data set [2], 8 µg/mL (≈ 25.5 µM); in data set [3], 15 µg/mL (≈ 47.9 µM); in data set [4] it was 15 µg/mL (≈ 47.9 µM); in data set [7], 20 µg/mL (≈ 63.8 µM). In data set [5], this compound came in with an MNTD of 8 µg/mL. The CC50 in data set [6] stood at 15 µg/mL (≈ 47.9 µM).

`COc1ccc(C(=O)c2cc(/C=C/C(=O)O)n(C)c2)cc1`: the EC50 in data set [1] was 250 µg/mL (≈ 876 µM); in data set [2], 350 µg/mL (≈ 1230 µM); in data set [3], > 500 µg/mL; in data set [4], 1000 µg/mL (≈ 3510 µM); in data set [7], 500 µg/mL (≈ 1750 µM). The same compound returned an MNTD in data set [5] of 500 µg/mL. Also, the CC50 in data set [6] was > 500 µg/mL.

As to `Cn1cc(C(=O)c2ccc(-n3ccnc3)cc2)cc1/C=C/C(=O)O`, the EC50 is 250 µg/mL (≈ 778 µM) in data set [1]; 250 µg/mL (≈ 778 µM) in data set [2]; > 250 µg/mL in data set [3]; 250 µg/mL (≈ 778 µM) in data set [4]; > 250 µg/mL in data set [7]. The compound further displayed an MNTD in data set [5] of 125 µg/mL. For the same compound, the CC50 in data set [6] is > 250 µg/mL.

As to `Cn1cc(C(=O)c2ccc([N+](=O)[O-])cc2)cc1/C=C/C(=O)NO`, the EC50 was 25 µg/mL (≈ 79.3 µM) in data set [1]; 25 µg/mL (≈ 79.3 µM) in data set [2]; 15 µg/mL (≈ 47.6 µM) in data set [3]; > 50 µg/mL in data set [4]; 15 µg/mL (≈ 47.6 µM) in data set [7]. The compound also displayed an MNTD in data set [5] of 15 µg/mL. Further, the CC50 in data set [6] was 30 µg/mL (≈ 95.2 µM).
